Experimental data reported in ChEMBL document CHEMBL2380295, “Structure-activity studies on the side chain of a simplified analog of aplysiatoxin (aplog-1) with anti-proliferative activity” (Bioorg Med Chem, 2013).

What was measured:
[1] = Cytotoxicity against human Raji cells assessed as cell viability at 10^-6 M; type: cell-based; conditions: read-out: Activity
[2] = Cytotoxicity against human Raji cells assessed as cell viability at 10^-7 M; type: cell-based; conditions: read-out: Activity
[3] = test system: Human gammaherpesvirus 4; assay: Induction of EBV-early antigen expressed in human Raji cells at 10^-6 M after 48 hrs by immunofluorescence assay relative to control; type: organism-based; conditions: human gammaherpesvirus 4, raji, 1 µM
Summary of the method: (§1)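 Raji B-lymphoblastoid cells (5 × 10^5/mL) in RPMI 1640 with 10% FBS, with 4 mM sodium n-butyrate as synergist and test compound at 10^-7 or 10^-6 M (final DMSO 0.4%). Incubated 48 h at 37 °C under 5% CO2. Smears were stained by indirect immunofluorescence using NPC patient serum and FITC anti-human IgG. At least 500 cells counted; % EA-positive recorded; n = 3, SEM.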

[4] = test system: Human gammaherpesvirus 4; assay: Induction of EBV-early antigen expressed in human Raji cells at 10^-7 M after 48 hrs by immunofluorescence assay relative to control; type: organism-based; conditions: human gammaherpesvirus 4, raji, 0.1 µM; summary of the method: as §1
[5] = test system: PC-3; assay: Growth inhibition of human PC3 cells after 48 hrs by sulforhodamine B assay; type: functional; conditions: PC-3, 48 h
Summary of the method: (§2)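 Yamori 39-line human cancer panel, NCI method with modifications. Cells plated in RPMI 1640 plus 5% FBS, attached overnight, then exposed 48 h to compound at 10^-8, 10^-7, 10^-6, 10^-5 and 10^-4 M. Sulforhodamine B staining read at 525 nm; % growth = 100[(T−T0)/(C−T0)] from duplicate-point averages, with T0 the time-zero absorbance. GI50 is the concentration giving 50.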

[6] = test system: DU-145; assay: Growth inhibition of human DU145 cells after 48 hrs by sulforhodamine B assay; type: functional; conditions: DU-145, 48 h; summary of the method: as §2
[7] = test system: MKN-74; assay: Growth inhibition of human MKN74 cells after 48 hrs by sulforhodamine B assay; type: functional; conditions: MKN-74, 48 h; summary of the method: as §2
[8] = test system: MKN-28; assay: Growth inhibition of human MKN28 cells after 48 hrs by sulforhodamine B assay; type: functional; conditions: MKN-28, 48 h; summary of the method: as §2
[9] = test system: MKN-45; assay: Growth inhibition of human MKN45 cells after 48 hrs by sulforhodamine B assay; type: functional; conditions: MKN-45, 48 h; summary of the method: as §2
[10] = test system: MKN-7; assay: Growth inhibition of human MKN7 cells after 48 hrs by sulforhodamine B assay; type: functional; conditions: MKN-7, 48 h; summary of the method: as §2
[11] = test system: St-4; assay: Growth inhibition of human St-4 cells after 48 hrs by sulforhodamine B assay; type: functional; conditions: St-4, 48 h; summary of the method: as §2
[12] = Growth inhibition of human MKN1 cells after 48 hrs by sulforhodamine B assay; type: functional; conditions: MKN-1, 48 h; summary of the method: as §2
[13] = Growth inhibition of human RXF631L cells after 48 hrs by sulforhodamine B assay; type: functional; conditions: RXF 631, 48 h; summary of the method: as §2
[14] = test system: ACHN; assay: Growth inhibition of human ACHN cells after 48 hrs by sulforhodamine B assay; type: functional; summary of the method: as §2
[15] = test system: OVCAR-8; assay: Growth inhibition of human OVCAR8 cells after 48 hrs by sulforhodamine B assay; type: functional; conditions: OVCAR-8, 48 h; summary of the method: as §2
[16] = test system: SK-OV-3; assay: Growth inhibition of human SKOV3 cells after 48 hrs by sulforhodamine B assay; type: functional; conditions: SK-OV-3, 48 h; summary of the method: as §2
[17] = test system: OVCAR-5; assay: Growth inhibition of human OVCAR5 cells after 48 hrs by sulforhodamine B assay; type: functional; conditions: OVCAR-5, 48 h; summary of the method: as §2
[18] = test system: OVCAR-3; assay: Growth inhibition of human OVCAR3 cells after 48 hrs by sulforhodamine B assay; type: functional; conditions: OVCAR-3, 48 h; summary of the method: as §2
[19] = test system: OVCAR-4; assay: Growth inhibition of human OVCAR4 cells after 48 hrs by sulforhodamine B assay; type: functional; conditions: OVCAR-4, 48 h; summary of the method: as §2
[20] = test system: DMS-114; assay: Growth inhibition of human DMS114 cells after 48 hrs by sulforhodamine B assay; type: functional; conditions: DMS-114, 48 h; summary of the method: as §2
[21] = test system: LOX IMVI; assay: Growth inhibition of human LOXIMVI cells after 48 hrs by sulforhodamine B assay; type: functional; summary of the method: as §2
[22] = test system: A549; assay: Growth inhibition of human A549 cells after 48 hrs by sulforhodamine B assay; type: functional; conditions: A549, 48 h; summary of the method: as §2
[23] = test system: DMS-273; assay: Growth inhibition of human DMS273 cells after 48 hrs by sulforhodamine B assay; type: functional; conditions: DMS-273, 48 h; summary of the method: as §2
[24] = test system: NCI-H460; assay: Growth inhibition of human NCI-H460 cells after 48 hrs by sulforhodamine B assay; type: functional; conditions: NCI-H460, 48 h; summary of the method: as §2
[25] = test system: NCI-H226; assay: Growth inhibition of human NCI-H226 cells after 48 hrs by sulforhodamine B assay; type: functional; conditions: NCI-H226, 48 h; summary of the method: as §2
[26] = test system: NCI-H522; assay: Growth inhibition of human NCI-H522 cells after 48 hrs by sulforhodamine B assay; type: functional; conditions: NCI-H522, 48 h; summary of the method: as §2
[27] = test system: HCT-116; assay: Growth inhibition of human HCT116 cells after 48 hrs by sulforhodamine B assay; type: functional; conditions: HCT-116, 48 h; summary of the method: as §2
[28] = test system: NCI-H23; assay: Growth inhibition of human NCI-H23 cells after 48 hrs by sulforhodamine B assay; type: functional; conditions: NCI-H23, 48 h; summary of the method: as §2
[29] = test system: HCT-15; assay: Growth inhibition of human HCT15 cells after 48 hrs by sulforhodamine B assay; type: functional; conditions: HCT-15, 48 h; summary of the method: as §2
[30] = test system: KM12; assay: Growth inhibition of human KM12 cells after 48 hrs by sulforhodamine B assay; type: functional; conditions: KM12, 48 h; summary of the method: as §2
[31] = test system: HT-29; assay: Growth inhibition of human HT-29 cells after 48 hrs by sulforhodamine B assay; type: functional; conditions: HT-29, 48 h; summary of the method: as §2
[32] = test system: SNB-78; assay: Growth inhibition of human SNB78 cells after 48 hrs by sulforhodamine B assay; type: functional; conditions: SNB-78, 48 h; summary of the method: as §2
[33] = Growth inhibition of human HCC2998 cells after 48 hrs by sulforhodamine B assay; type: functional; conditions: HCC 2998, 48 h; summary of the method: as §2
[34] = test system: SF-539; assay: Growth inhibition of human SF539 cells after 48 hrs by sulforhodamine B assay; type: functional; conditions: SF-539, 48 h; summary of the method: as §2
[35] = test system: SNB-75; assay: Growth inhibition of human SNB75 cells after 48 hrs by sulforhodamine B assay; type: functional; conditions: SNB-75, 48 h; summary of the method: as §2
[36] = test system: SF-295; assay: Growth inhibition of human SF295 cells after 48 hrs by sulforhodamine B assay; type: functional; conditions: SF-295, 48 h; summary of the method: as §2
[37] = test system: U-251; assay: Growth inhibition of human U251 cells after 48 hrs by sulforhodamine B assay; type: functional; conditions: U-251, 48 h; summary of the method: as §2
[38] = test system: SF-268; assay: Growth inhibition of human SF268 cells after 48 hrs by sulforhodamine B assay; type: functional; conditions: SF-268, 48 h; summary of the method: as §2
[39] = test system: MCF7; assay: Growth inhibition of human MCF7 cells after 48 hrs by sulforhodamine B assay; type: functional; conditions: MCF7, 48 h; summary of the method: as §2
[40] = test system: MDA-MB-231; assay: Growth inhibition of human MDA-MB-231 cells after 48 hrs by sulforhodamine B assay; type: functional; conditions: MDA-MB-231, 48 h; summary of the method: as §2
[41] = Growth inhibition of human BSY1 cells after 48 hrs by sulforhodamine B assay; type: functional; conditions: BSY-1, 48 h; summary of the method: as §2
[42] = Growth inhibition of human HBC5 cells after 48 hrs by sulforhodamine B assay; type: functional; conditions: HBC5, 48 h; summary of the method: as §2
[43] = Growth inhibition of human HBC4 cells after 48 hrs by sulforhodamine B assay; type: functional; conditions: HBC4, 48 h; summary of the method: as §2
[44] = Octanol-water partition coefficient, log P of the compound by HPLC analysis; type: physicochemical
Summary of the method: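 log P was estimated from HPLC retention, with column dead time measured using unretained formamide.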

[45] = molecular target: T1, Protein kinase C delta type (Homo sapiens, UniProt Q05655); assay: Inhibition of [3H]PDBu binding to PKCdelta-C1A domain peptide (unknown origin)
Summary of the method: (§3)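 Competitive [3H]PDBu binding used 14 or 40 nM PKCδ C1 peptide and 20 nM [3H]PDBu (19.6 Ci/mmol), in 50 mM Tris-maleate (pH 7.4 at 4 °C) with 50 µg/mL phosphatidylserine, 3 mg/mL bovine γ-globulin and varied inhibitor concentrations. IC50 was taken as 50% inhibition of specific binding. Ki was derived by the Sharkey–Blumberg method.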

[46] = molecular target: T1, Protein kinase C delta type; assay: Inhibition of [3H]PDBu binding to PKCdelta-C1B domain peptide (unknown origin); summary of the method: as §3

T1 sequence (Q05655 whole entry, the tested form may be a part): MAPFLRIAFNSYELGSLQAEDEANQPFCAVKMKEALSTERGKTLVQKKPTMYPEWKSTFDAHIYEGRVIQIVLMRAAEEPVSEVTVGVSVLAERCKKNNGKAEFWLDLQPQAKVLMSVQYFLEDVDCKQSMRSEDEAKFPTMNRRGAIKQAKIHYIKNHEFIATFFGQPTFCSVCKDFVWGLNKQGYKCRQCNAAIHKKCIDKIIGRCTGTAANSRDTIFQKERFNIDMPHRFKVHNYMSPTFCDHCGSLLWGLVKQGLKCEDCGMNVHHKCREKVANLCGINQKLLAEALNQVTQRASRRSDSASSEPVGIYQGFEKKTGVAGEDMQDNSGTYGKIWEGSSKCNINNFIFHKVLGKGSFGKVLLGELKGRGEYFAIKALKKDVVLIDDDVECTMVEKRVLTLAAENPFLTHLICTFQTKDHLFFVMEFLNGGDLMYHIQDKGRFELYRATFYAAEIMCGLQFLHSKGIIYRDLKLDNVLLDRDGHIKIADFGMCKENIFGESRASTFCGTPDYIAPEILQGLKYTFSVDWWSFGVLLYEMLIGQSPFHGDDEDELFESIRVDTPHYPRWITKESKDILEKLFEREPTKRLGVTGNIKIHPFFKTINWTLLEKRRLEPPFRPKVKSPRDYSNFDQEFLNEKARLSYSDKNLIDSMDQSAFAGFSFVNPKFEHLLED

## CC1(C)CC[C@@H]2CC(=O)O[C@@H](CO)CC(=O)O[C@@H]3C[C@@H](CCCCc4cc(O)c(Br)cc4Br)O[C@@]1(C3)O2
[1]
  viability at 1 µM: 40%
[2]
  viability at 0.1 µM: 40%
[3]
  Activity: 2.1%
[4]
  Activity: 2%
[5]
  GI50: 3.89 µM
[6]
  GI50: 11.2 µM
[7]
  GI50: 11 µM
[8]
  GI50: 8.32 µM
[9]
  GI50: 3.72 µM
[10]
  GI50: 6.46 µM
[11]
  GI50: 1.29 µM
[12]
  GI50: 10.2 µM
[13]
  GI50: 14.5 µM
[14]
  GI50: 5.75 µM
[15]
  GI50: 15.8 µM
[16]
  GI50: 15.8 µM
[17]
  GI50: 10 µM
[18]
  GI50: 6.17 µM
[19]
  GI50: 15.5 µM
[20]
  GI50: 13.5 µM
[21]
  GI50: 2.82 µM
[22]
  GI50: 4.9 µM
[23]
  GI50: 10.7 µM
[24]
  GI50: 1.23 µM
[25]
  GI50: 15.1 µM
[26]
  GI50: 13.8 µM
[27]
  GI50: 10.7 µM
[28]
  GI50: 6.61 µM
[29]
  GI50: 13.8 µM
[30]
  GI50: 4.79 µM
[31]
  GI50: 15.5 µM
[32]
  GI50: 12.9 µM
[33]
  GI50: 0.891 µM
[34]
  GI50: 10 µM
[35]
  GI50: 5.89 µM
[36]
  GI50: 6.61 µM
[37]
  GI50: 11.7 µM
[38]
  GI50: 12.6 µM
[39]
  GI50: 12.3 µM
[40]
  GI50: 2.95 µM
[41]
  GI50: 4.57 µM
[42]
  GI50: 14.1 µM
[43]
  GI50: 0.224 µM
[44]
  logP: 5
[45]
  Ki: 0.093 µM
[46]
  Ki: 0.0041 µM

## CC1(C)CC[C@@H]2CC(=O)O[C@@H](CO)CC(=O)O[C@@H]3C[C@@H](CCCCc4ccc(I)c(O)c4)O[C@@]1(C3)O2
[1]
  viability at 1 µM: 40%
[2]
  viability at 0.1 µM: 50%
[3]
  Activity: 2.3%
[4]
  Activity: 2.1%
[5]
  GI50: 3.09 µM
[6]
  GI50: 11.7 µM
[7]
  GI50: 11.7 µM
[8]
  GI50: 0.617 µM
[9]
  GI50: 11.7 µM
[10]
  GI50: 13.5 µM
[11]
  GI50: 0.933 µM
[12]
  GI50: 11.2 µM
[13]
  GI50: 12 µM
[14]
  GI50: 10 µM
[15]
  GI50: 16.2 µM
[16]
  GI50: 14.8 µM
[17]
  GI50: 4.47 µM
[18]
  GI50: 6.31 µM
[19]
  GI50: 13.2 µM
[20]
  GI50: 10.7 µM
[21]
  GI50: 2.88 µM
[22]
  GI50: 3.31 µM
[23]
  GI50: 0.191 µM
[24]
  GI50: 6.03 µM
[25]
  GI50: 12 µM
[26]
  GI50: 12 µM
[27]
  GI50: 10.2 µM
[28]
  GI50: 11 µM
[29]
  GI50: 15.5 µM
[30]
  GI50: 10.5 µM
[31]
  GI50: 14.5 µM
[32]
  GI50: 17 µM
[33]
  GI50: 1.62 µM
[34]
  GI50: 12 µM
[35]
  GI50: 12.3 µM
[36]
  GI50: 4.07 µM
[37]
  GI50: 14.5 µM
[38]
  GI50: 13.8 µM
[39]
  GI50: 12.3 µM
[40]
  GI50: 1.58 µM
[41]
  GI50: 11 µM
[42]
  GI50: 15.8 µM
[43]
  GI50: 0.295 µM
[44]
  logP: 4.3
[45]
  Ki: 0.082 µM
[46]
  Ki: 0.0013 µM
